In brackets after ≈: the same amount, converted by molar mass. Activity calls are given as the source filed them. No cut-off for these calls is given here.

For data set [1], the system named is Plasmodium falciparum. Kind of data set: Antimalarial activity against chloroquine-sensitive Plasmodium falciparum 3D7 measured after 48 hrs by SYBR green1 dye based fluorescence assay. The data set is classed as functional, organism-based. The following applies: 3D7, 48 h.
Data set [2] in a line: Aqueous solubility of the compound in pH 7.4 phosphate buffered saline. The format is physicochemical. The essentials:
(§1)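 In vitro DMPK measurements performed by an external DMPK group. Aqueous solubility measured in pH 7.4 PBS buffer. Protein binding measured in human plasma.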

Another data set has as its system HepG2. Kind of data set: Cytotoxicity against human HepG2 cells after 24 hrs by MTT assay. The format is cell-based. The following applies: HepG2, 24 h. For orientation: Tetrazolium assays rely on reduction of a dye to a coloured formazan, in cell work by metabolically active cells.
A short description of data set [3]: Therapeutic index, ratio of IC50 for human HepG2 cells to IC50 for chloroquine-sensitive Plasmodium falciparum 3D7.
The nature of data set [4]: Inhibition of recombinant Plasmodium falciparum NDH2 expressed in Escherichia coli using NADH as substrate.
Data set [5] has as its system Plasmodium falciparum. Kind of data set: Antimalarial activity against chloroquine-resistant Plasmodium falciparum W2 measured after 48 hrs by SYBR green1 dye based fluorescence assay. The format is functional, organism-based. To be noted: W2, 48 h.
Data set [6] relates to Plasmodium falciparum. As to the kind of experiment: Antimalarial activity against chloroquine-resistant Plasmodium falciparum TM90C2B harboring Y268S mutant measured after 48 hrs by SYBR green1 dye based fluorescence assay. The data set is classed as functional, organism-based.
The nature of data set [7]: Protein binding in human plasma. The format is ADME, cell-free. The following applies: read-out: PPB. The essentials: as §1
Data set [8] in a line: Inhibition of Plasmodium falciparum cytochrome bc1 complex using cytochrome-c as substrate and decylubiquinol as donor by spectrophotometric method.
The test system of data set [9] is Plasmodium falciparum. As to the kind of experiment: Antimalarial activity against Plasmodium falciparum TX13 expressing yeast dihydroorotate dehydrogenase at >1000 nM. The data set is classed as functional, organism-based.

One may read the IC50 as the concentration that inhibits the measured activity by half. As a reminder, the solubility is the dissolved amount per volume that the medium holds. As to `CCc1c(-c2cnn(Cc3ccc(OC(F)(F)F)cc3)c2)[nH]c2ccccc2c1=O`, the figures for the IC50 in the data set on Plasmodium falciparum [1] and in the data set with HepG2 were 88 nM and 19300 nM, respectively. The solubility in data set [2] came to 0.2 µM (≈ 0.0827 µg/mL). For the same compound, in data set [3], the selectivity ratio came to 219.

In the case of `Cc1c(-c2ccc(-c3cnn(CCN4CCOCC4)c3)nc2)[nH]c2ccccc2c1=O`, in the data set on Plasmodium falciparum [1], the IC50 was more than 1000 nM.

Regarding `O=C1C(O)=C([C@H]2CC[C@H](c3ccc(Cl)cc3)CC2)C(=O)c2ccccc21` [ATOVAQUONE], the IC50 was found to be 10000 nM in data set [4] and 0.3 nM in the data set with Plasmodium falciparum [5].

The compound `O=c1cc(-c2cnn(Cc3ccc(OC(F)(F)F)cc3)c2)[nH]c2ccccc12` came in with an IC50 in the data set on Plasmodium falciparum [1] of 74 nM.

In data set [2], `Cc1c(-c2ccc(Cc3ccc(OC(F)(F)F)cc3)cc2)[nH]c2ccccc2c1=O` yielded a solubility of 0.03 µM (≈ 0.0123 µg/mL).

For `Cc1c(-c2cnn(Cc3ccc(OC(F)(F)F)cc3)c2)[nH]c2cc(F)ccc2c1=O`, the IC50 in the data set with Plasmodium falciparum [1] was 80 nM.

For the compound `C=C(C)[C@H]1Cc2c(ccc3c2O[C@@H]2COc4cc(OC)c(OC)cc4[C@@H]2C3=O)O1` [ROTENONE], inhibition with HepG2 was half-maximal at 1520 nM (IC50).

In turn, `Cc1c(-c2cnn(Cc3ccc(OC(F)(F)F)cc3)c2)[nH]c2cc(Cl)ccc2c1=O` displayed an IC50 in the data set with Plasmodium falciparum [1] of 50 nM.

Turning to `Cc1c(-c2cnn(Cc3ccc(OC(F)(F)F)cc3)c2)[nH]c2ccc(F)cc2c1=O`, in the data set on Plasmodium falciparum [1], the half-inhibitory concentration (IC50) is 54 nM.

On to `Cc1c(-c2cnn(Cc3ccc(OC(F)(F)F)cc3)c2)[nH]c2ccccc2c1=O`, for which the IC50 amounted to 100 nM in the data set on Plasmodium falciparum [1], 837 nM in [4], 13000 nM in the data set with HepG2 and 33 nM in the data set with Plasmodium falciparum [5]. The compound also returned a solubility in data set [2] of 0.1 µM (≈ 0.0399 µg/mL). Moreover, the selectivity ratio in [3] came to 130.

Take `CCOC(=O)c1c(-c2cnn(Cc3ccc(OC(F)(F)F)cc3)c2)[nH]c2ccccc2c1=O`: in the data set with Plasmodium falciparum [1], the IC50 amounted to 89 nM.

Take `COc1ccc2c(=O)cc(-c3ccn(Cc4ccc(OC(F)(F)F)cc4)n3)[nH]c2c1`: inhibition in the data set on Plasmodium falciparum [1] was half-maximal at 541 nM (IC50).

Consider `COc1ccc2c(=O)c(Cl)c(-c3ccn(Cc4ccc(OC(F)(F)F)cc4)n3)[nH]c2c1`, for which the IC50 in the data set with Plasmodium falciparum [1] is 376 nM.

For `Cc1c(-c2ccn(Cc3ccc(OC(F)(F)F)cc3)n2)[nH]c2ccccc2c1=O`, the IC50 in the data set with Plasmodium falciparum [6] was found to be 300 nM; with Plasmodium falciparum [1], 270 nM; in [4], 68 nM; in the data set on HepG2, 21200 nM; in the data set with Plasmodium falciparum [5], 49 nM. The compound further gave a solubility in data set [2] of 0.4 µM (≈ 0.16 µg/mL). In addition, in data set [3], the selectivity ratio came to 79.

Regarding `O=c1c(Cl)c(-c2cnn(Cc3ccc(OC(F)(F)F)cc3)c2)[nH]c2ccccc12`, the IC50 came to 166 nM in the data set on Plasmodium falciparum [1], 28400 nM in the data set on HepG2 and 14 nM in the data set on Plasmodium falciparum [5]. The fraction unbound in [7] is less than 0.001. The same compound gave a solubility in [2] of 0.01 µM (≈ 0.0042 µg/mL). For the same compound, in data set [3], the selectivity ratio is 171.

In the case of `Cc1c(-c2cnn(CCc3ccc(OC(F)(F)F)cc3)c2)[nH]c2ccccc2c1=O`, in the data set with Plasmodium falciparum [1], the IC50 was more than 1000 nM.

Take `Cc1c(-c2cnn(Cc3ccc(OC(F)(F)F)cc3)c2)[nH]c2ccc(Cl)cc2c1=O`: the IC50 with Plasmodium falciparum [1] was determined as 110 nM.

As for `Cc1c(-c2cnn(Cc3ccc(OC(F)(F)F)cc3)c2)[nH]c2cc(C(F)(F)F)ccc2c1=O`, half-maximal inhibition with Plasmodium falciparum [1] (IC50) required 810 nM.

For `Cc1c(-c2ccc(-c3cnn(CCN4CCOCC4)c3)cc2)[nH]c2ccccc2c1=O`, the IC50 with Plasmodium falciparum [1] was more than 1000 nM.

As for `O=c1cc(-c2cnn(Cc3ccc(C(F)(F)F)nc3)c2)[nH]c2ccccc12`, it took 580 nM to reach half-maximal inhibition with Plasmodium falciparum [1] (IC50).

Regarding `CC(C)c1c(-c2cnn(Cc3ccc(OC(F)(F)F)cc3)c2)[nH]c2ccccc2c1=O`, half-maximal inhibition in the data set with Plasmodium falciparum [1] (IC50) required 299 nM.

Consider `COc1ccc2c(=O)c(C)c(-c3cnn(Cc4ccc(OC(F)(F)F)cc4)c3)[nH]c2c1`, for which the IC50 is 500 nM in the data set on Plasmodium falciparum [6]; 0.75 nM in data set [8]; 33 nM with Plasmodium falciparum [1]; 1000 nM in [4]; 11000 nM with HepG2; 15 nM in the data set with Plasmodium falciparum [5]. This compound also gave a solubility in data set [2] of 0.3 µM (≈ 0.129 µg/mL). Besides, the selectivity ratio in data set [3] came to 333.

`O=c1cc(-c2cnn(CCN3CCOCC3)c2)[nH]c2ccccc12` had an IC50 with Plasmodium falciparum [1] of 690 nM.

In the data set on HepG2, `CC/C(=C(\c1ccccc1)c1ccc(OCCN(C)C)cc1)c1ccccc1` [TAMOXIFEN] registered an IC50 of 12000 nM.

As to `COc1ccc2c(=O)cc(-c3cnn(Cc4ccc(OC(F)(F)F)cc4)c3)[nH]c2c1`, the midpoint of inhibition in the data set with Plasmodium falciparum [1], the IC50, lay at 419 nM.

With `COc1ccc2c(=O)c(Cl)c(-c3cnn(Cc4ccc(OC(F)(F)F)cc4)c3)[nH]c2c1`, the IC50 in the data set with Plasmodium falciparum [6] worked out at 110 nM; in the data set with Plasmodium falciparum [1] it was 91 nM; with Plasmodium falciparum [5], 11 nM. For the same compound, the result with Plasmodium falciparum [9] was inactive.

In turn, `O=c1cc(-c2cnn(Cc3ccc(F)cc3)c2)[nH]c2ccccc12` had an IC50 with Plasmodium falciparum [1] of 160 nM.

These data come from ChEMBL document CHEMBL4325926, “Potent Antimalarial 2-Pyrazolyl Quinolone bc 1 (Qi) Inhibitors with Improved Drug-like Properties” (ACS Med Chem Lett, 2018).
